Data from ChEMBL document CHEMBL5370602, “Structure-Based Design of a Lead Compound Derived from Natural Schweinfurthins with Antitumor Properties That Target Oxysterol-Binding Protein” (J Med Chem, 2023).
The source made the active and inactive calls. The rule behind the calls is not given here.

Experiments:
[1] = Toxicity in immunodeficient nude mouse model xenografted with high alert medicated patient derived human GBM1 cells assessed as body weight change at 50 mg/kg,ip QD for 17 days; assay type: organism-based; details: in vivo, 408 h, time 17 day
In short: (§1)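 Female athymic nude mice bearing subcutaneous GBM1-HAM PDX fragments (20 mm³); treatment began day 11 post-implant at tumour volumes 75-196 mm³, 10 per group. Compound i.p. daily in cyclodextrin vehicle (17 days alone, 27 days in combination); temozolomide 42 mg/kg p.o. daily for 5 days in PBS/glucose/Tween 80. Calliper volumes three times weekly; body weight and clinical signs monitored.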

[2] = Antitumor activity in high alert medicated patient derived human GBM1 cells xenografted in immunodeficient nude mouse model assessed as T/C ratio at 50 mg/kg,ip QD and measured after 9 to 11 days; assay type: functional; details: time 9-11 day; in short: as §1
[3] = Antitumor activity in high alert medicated patient derived human GBM1 cells xenografted in immunodeficient nude mouse model assessed as T/C ratio at 20 mg/kg,ip QD cotreatment with Temozolomide at 42 mg/kg,po QD and measured after 11 days; assay type: functional; details: time 11 day; in short: as §1
[4] = Prodrug conversion in Swiss mouse plasma assessed as half life of (2R,4aR,9aR)-7-((E)-2-(5-hydroxy-2,2-dimethylchroman-7-yl)vinyl)-1,1,4a-trimethyl-2,3,4,4a,9,9a-hexahydro-1H-xanthene-2,5-diol metabolite at 20 mg/kg, IP and measured upto 6 hrs by LC-MS/MS analysis; assay type: ADME, organism-based; details: in vivo
In short: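 Male Swiss mice (5-6 weeks, 3 per dose) given a single i.p. dose of prodrug, 2.5 mg/mL in 15% hydroxypropyl-β-cyclodextrin in 65 mM phosphate pH 7.4. Retro-orbital blood taken at 5, 15, 30 min and 1, 3, 6 h; plasma acetonitrile-precipitated. Parent and metabolite quantified by LC-MS/MS with a 1-2,000 ng/mL calibration.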

[5] = target: T1, Oxysterol-binding protein 1 (Homo sapiens) (UniProt P22059); experiment: Inhibition of human OSBP in human hTERT-RPE1 cells assessed as increase in OSBP recruitment at TGN and measured after 4 hrs by confocal microscopy; assay type: cell-based
T1 sequence (whole entry): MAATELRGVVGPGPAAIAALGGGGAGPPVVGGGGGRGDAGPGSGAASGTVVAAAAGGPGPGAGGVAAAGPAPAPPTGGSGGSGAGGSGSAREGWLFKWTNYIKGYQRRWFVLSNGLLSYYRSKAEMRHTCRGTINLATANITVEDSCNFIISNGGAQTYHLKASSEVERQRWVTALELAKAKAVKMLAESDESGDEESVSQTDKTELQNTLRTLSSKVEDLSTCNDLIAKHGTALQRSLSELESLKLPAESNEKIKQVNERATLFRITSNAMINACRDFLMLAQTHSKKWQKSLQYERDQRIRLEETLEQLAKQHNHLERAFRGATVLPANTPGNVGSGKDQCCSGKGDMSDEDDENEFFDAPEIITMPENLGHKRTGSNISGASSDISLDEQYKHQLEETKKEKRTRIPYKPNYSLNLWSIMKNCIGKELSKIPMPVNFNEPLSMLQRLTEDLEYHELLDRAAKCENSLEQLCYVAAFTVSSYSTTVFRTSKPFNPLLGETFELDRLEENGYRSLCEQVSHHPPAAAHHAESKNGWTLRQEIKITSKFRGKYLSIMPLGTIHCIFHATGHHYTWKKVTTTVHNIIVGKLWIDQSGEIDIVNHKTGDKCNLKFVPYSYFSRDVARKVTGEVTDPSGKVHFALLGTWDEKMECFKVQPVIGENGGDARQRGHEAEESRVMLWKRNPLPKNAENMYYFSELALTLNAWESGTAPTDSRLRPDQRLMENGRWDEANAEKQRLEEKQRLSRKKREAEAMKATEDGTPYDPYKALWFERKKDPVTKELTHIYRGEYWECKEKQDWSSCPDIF

[6] = target: T2, Oxysterol-binding protein 1 (Homo sapiens, UniProt P22059); experiment: Inhibition of human C-terminal 6-His tagged OSBP ORD domain (401 to 807 residues) expressed in baculovirus-infected Sf9 cells assessed as reduction in DHE transfer from liposome (Le mimicking ER) to liposome (Lg mimicking golgi) with compound by FRET assay
T2 sequence (P22059 whole entry): T1 sequence (whole entry)
In short: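 Purified human OSBP ORD (401-807, C-terminal 6×His) from baculovirus-infected Sf9 cells, used in a DHE sterol transfer fluorescence assay. Signal corrected for compound fluorescence. Kinetics fitted linearly or by ΔF = ΔFmax(1 − e^−kt) to give apparent k, which was plotted against compound concentration. Ki from a quadratic (tight binders) or hyperbolic equation, three independent experiments.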

[7] = target: T1, Oxysterol-binding protein 1 (Homo sapiens); experiment: Inhibition of human OSBP in human hTERT-RPE1 cells assessed as increase in OSBP recruitment at TGN and measured after 10 mins by confocal microscopy; assay type: cell-based
[8] = Antitumor activity in high alert medicated patient derived human GBM1 cells xenografted in immunodeficient nude mouse model assessed as change in tumor volume at 50 mg/kg,ip QD cotreatment with Temozolomide at 42 mg/kg,po QD and measured after 11 days relative to control; assay type: functional; details: time 11 day; in short: as §1
[9] = Toxicity in immunodeficient nude mouse model xenografted with high alert medicated patient derived human GBM1 cells assessed as clinical symptoms at 20 mg/kg,ip QD for 27 days cotreatment with Temozolomide at 42 mg/kg,po QD for 5 days; assay type: organism-based; details: in vivo, 648 h, time 27 day; in short: as §1
[10] = Permeability across blood brain barrier in Swiss mouse assessed as brain to plasma ratio of (2R,4aR,9aR)-7-((E)-2-(5-hydroxy-2,2-dimethylchroman-7-yl)vinyl)-1,1,4a-trimethyl-2,3,4,4a,9,9a-hexahydro-1H-xanthene-2,5-diol metabolite at 15 mg/kg, ip and measured after 1.5 hrs by LC-MS/MS analysis; assay type: ADME, organism-based
In short: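 Nine male Swiss mice given 15 mg/kg prodrug i.p. (4 mg/mL in cyclodextrin vehicle). Blood taken from three mice at each of 0.25, 0.75 and 1.5 h; animals then saline-perfused transcardially under isoflurane. Plasma and brain homogenate (1:1 water) acetonitrile-precipitated and analyzed by LC-MS/MS.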

[11] = Antitumor activity in high alert medicated patient derived human GBM1 cells xenografted in immunodeficient nude mouse model assessed as tumor growth inhibition at 50 mg/kg,ip QD cotreatment with Temozolomide at 42 mg/kg,po QD and measured from 9 to 11 days; assay type: functional; in short: as §1
[12] = Antitumor activity in high alert medicated patient derived human GBM1 cells xenografted in immunodeficient nude mouse model assessed as tumor growth inhibition at 20 mg/kg,ip QD cotreatment with Temozolomide at 42 mg/kg,po QD and measured after 11 days; assay type: functional; details: GBM1, 264 h; in short: as §1
U-87 MG = experiment: Induction of autophagy in human U-87 MG cells assessed as decrease in P62 expression at 0.05 to 1 uM incubated for 48 hrs by Western blot analysis; assay type: functional, cell-based; details: U-87MG ATCC
In short: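 U-87 MG cells cultured two days, then exposed 48 h to increasing doses. Lysed in RIPA with protease inhibitors; 5 µg protein run on 4-20% SDS gels and transferred to PVDF. Probed for phospho/total AKT, S6, S6K, P62 and LC3, detected by ECL. Band intensities normalized to β-actin.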

[13] = Toxicity in immunodeficient mouse assessed as clinical symptoms at 100 mg/kg,ip QD for 5 days; assay type: organism-based; details: in vivo, 120 h, time 5 day

Question: Which Activity [1] does the source give for `CC1(C)CCc2c(O)cc(/C=C/c3cc(O)c4c(c3)C[C@@H]3C(C)(C)[C@H](OC=O)CC[C@@]3(C)O4)cc2O1` here?
Answer: Its Activity is “Non-Toxic”.

Question: And the T/C [2]?
Answer: The T/C was 70.05%.

Question: And the T/C [3]?
Answer: The T/C was 49.91%.

Question: What about the t1/2 [4] of the same molecule?
Answer: The t1/2 was 2 h.

Question: What about the inhibition [5] of the same molecule?
Answer: Its inhibition is “inactive”.

Question: What about the Ki [6] of the same molecule?
Answer: Its Ki is 1.07 µM.

Question: And the inhibition [7]?
Answer: Its inhibition is “Active”.

Question: And the Activity [8]?
Answer: Its Activity is 329.18%.

Question: And the Activity [9]?
Answer: The Activity was “Non-Toxic”.

Question: And the BPR [10]?
Answer: Its BPR is 1.74.

Question: And the TGDI at 50 mg/kg [11]?
Answer: Its TGDI at 50 mg/kg is 2.07%.

Question: What about the TGDI at 20 mg/kg [12] of the same molecule?
Answer: The TGDI at 20 mg/kg was 1.75.

Question: What about the Activity (U-87 MG) of the same molecule?
Answer: The Activity was “Dose-Dependent Effect”.

Question: What about the Activity [13] of the same molecule?
Answer: The Activity was “Non-Toxic”.
